Experiments:
[1] = Toxicity in Sprague-Dawley rat assessed as induction of mortality at 200 mg/kg, po dosed once daily for 2 months as 5 days per week schedule; assay type: organism-based; conditions: in vivo, 120 h
[2] = AUC (0 to infinity) in Sprague-Dawley rat at 150 umol/kg, po measured up to 1440 mins by LC/MS/MS analysis; assay type: ADME, organism-based; set-up: dose 150 umol/kg, route oral, time infinity; conditions: in vivo, 24 h
Mus musculus [3] = experiment: Toxicity in mouse assessed as reduction in monocytes counts at 200 mg/kg, po dosed once daily for 2 months as 5 days per week schedule; conditions: in vivo, 120 h
Rattus norvegicus [4] = experiment: Iron scavenging activity in 59Fe-ferritin-loaded rat assessed as iron mobilization level at 150 to 450 umol/kg, po dosed 1 hr after 59Fe-ferritin injection and measured 24 hrs after 59Fe-ferritin injection by gamma counting method relative to control; assay type: functional, organism-based
Summary of the method: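 Male SD rats, 300 g, fasted overnight, given about 1 μC 59Fe-ferritin i.v. under isoflurane. Chelator gavaged 1 h later, then rats housed in metabolic cages; food returned 1 h after dosing. Killed 24 h after 59Fe-ferritin. Urine, faeces, liver and gut gamma-counted. 8 rats per condition.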

Mus musculus [5] = experiment: Toxicity in mouse assessed as reduction in eosinophils counts at 200 mg/kg, po dosed once daily for 2 months as 5 days per week schedule; conditions: in vivo, 120 h
[6] = Apparent volume of distribution in Sprague-Dawley rat at 75 umol/kg, po measured up to 1440 mins by LC/MS/MS analysis; assay type: ADME, organism-based; conditions: in vivo, 24 h
[7] = Cmax in Sprague-Dawley rat at 150 umol/kg, po measured up to 1440 mins by LC/MS/MS analysis; assay type: ADME, organism-based; set-up: dose 150 umol/kg, route oral; conditions: in vivo
[8] = Binding affinity to Mg2+ ion assessed as affinity constant by spectrophotometric titration method
[9] = Binding affinity to Co2+ ion assessed as affinity constant by spectrophotometric titration method
[10] = Apparent volume of distribution in Sprague-Dawley rat at 300 umol/kg, po measured up to 1440 mins by LC/MS/MS analysis; assay type: ADME, organism-based; conditions: in vivo, 24 h
Cytochrome P450 2C9 = Cytochrome P450 2C9 (Homo sapiens, UniProt P11712); experiment: Inhibition of CYP2C9 in human liver microsomes; assay type: ADME
[11] = Binding affinity to Ni2+ ion assessed as affinity constant by spectrophotometric titration method
Summary of the method: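 Automated spectrophotometric titration with 0.1 M KOH in 0.1 pH steps, 3 min equilibration per step, 50 mm cuvette, iron complexes at ca. 40 µM. Titrated in competition with metal hydrolysis species up to pH 12.0. Hydrolysis constants taken from critical compilations. Iron spectra fitted over 400–700 nm.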

[12] = Cmax in Sprague-Dawley rat at 600 umol/kg, po measured up to 1440 mins by LC/MS/MS analysis; assay type: ADME, organism-based; set-up: dose 600 umol/kg, route oral; conditions: in vivo
[13] = Cmax in Sprague-Dawley rat at 75 umol/kg, po measured up to 1440 mins by LC/MS/MS analysis; assay type: ADME, organism-based; set-up: dose 75 umol/kg, route oral; conditions: in vivo
[14] = Apparent clearance in Sprague-Dawley rat at 75 umol/kg, po measured up to 1440 mins by LC/MS/MS analysis; assay type: ADME, organism-based; conditions: in vivo, read-out: CL(app) (converted)
[15] = Binding affinity to Mg2+ ion assessed as pM value by spectrophotometric titration method
Rattus norvegicus [16] = experiment: Iron scavenging activity in iron-overloaded rat assessed as iron removal efficacy at 75 to 1200 umol/kg, po; assay type: functional, organism-based
Summary of the method: (§1)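 Male SD rats (300 g), fasted overnight, given about 1 μC 59Fe-ferritin i.v. under isoflurane; chelator by oral gavage 1 h later; doses 75, 150, 300, 600 and 1200 μmol/kg. Rats housed in metabolic cages, food returned 1 h post-dose; killed 24 h after ferritin injection. Urine, faeces, liver and gut gamma-counted. Iron removal expressed as % efficacy.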

[17] = Drug metabolism in human liver microsomes assessed as oxidative metabolism incubated for 1 hr relative to deferiprone; assay type: ADME, Microsome
Mus musculus [18] = experiment: Toxicity in mouse assessed as effect on platelet population at 200 mg/kg, po dosed once daily for 2 months as 5 days per week schedule; conditions: in vivo, 120 h
[19] = Drug level in rat stomach at 150 umol/kg, po measured measured up to 6 hrs by LC-MS/MS analysis; assay type: ADME, organism-based; conditions: in vivo
Summary of the method: (§2)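 Single oral dose of 150 μmol/kg to SD rats, half male and half female, n=6 per group. Rats decapitated at 10 min, 30 min, 2 h and 6 h. Tissues dissected, saline-washed, weighed and homogenised in acetonitrile/water 1:9 (125 mg/mL). Drug level measured against plasma; mean ± SE.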

[20] = Drug level in rat kidney at 150 umol/kg, po measured measured up to 6 hrs by LC-MS/MS analysis; assay type: ADME, organism-based; conditions: in vivo; summary of the method: as §2
Rattus norvegicus [21] = experiment: Iron scavenging activity in iron-overloaded rat assessed as iron removal efficacy at 150 to 300 umol/kg, po relative to deferiprone; assay type: functional; summary of the method: as §1
[22] = Ratio of drug level in stomach to plasma in rat at 150 umol/kg, po measured within 10 mins by LC-MS/MS analysis; assay type: ADME, organism-based; conditions: stomach and plasma
Summary of the method: (§3)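 SD rats (half male, half female, n = 6 per group) given a single oral 150 μmol/kg dose. Killed at 10 min, 30 min, 2 h or 6 h; tissues washed in saline, weighed and homogenised in acetonitrile/water 1:9 (125 mg/mL). Tissue levels compared with plasma.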

Mus musculus [23] = experiment: Toxicity in mouse assessed as increase in reticulocyte population at 200 mg/kg, po dosed once daily for 2 months as 5 days per week schedule; conditions: in vivo, 120 h
Cytochrome P450 2B6 = target: T1, Cytochrome P450 2B6 (Homo sapiens, UniProt P20813); experiment: Inhibition of CYP2B6 in human liver microsomes; assay type: ADME
T1 sequence (P20813 whole entry): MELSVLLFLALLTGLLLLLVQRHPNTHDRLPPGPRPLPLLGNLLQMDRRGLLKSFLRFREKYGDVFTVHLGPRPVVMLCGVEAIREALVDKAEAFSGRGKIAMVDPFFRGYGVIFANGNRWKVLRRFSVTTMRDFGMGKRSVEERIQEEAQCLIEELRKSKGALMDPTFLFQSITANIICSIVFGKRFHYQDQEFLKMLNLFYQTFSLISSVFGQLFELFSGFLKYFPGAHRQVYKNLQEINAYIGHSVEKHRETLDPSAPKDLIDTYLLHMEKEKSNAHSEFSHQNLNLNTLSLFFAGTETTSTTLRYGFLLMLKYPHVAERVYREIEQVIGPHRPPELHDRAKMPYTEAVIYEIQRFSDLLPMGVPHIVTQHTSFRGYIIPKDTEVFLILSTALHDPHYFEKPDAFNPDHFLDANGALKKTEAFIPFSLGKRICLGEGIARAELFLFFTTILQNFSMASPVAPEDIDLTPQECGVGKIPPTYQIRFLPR

[24] = Ratio of drug level in kidney to plasma in rat at 150 umol/kg, po measured within 10 mins by LC-MS/MS analysis; assay type: ADME, organism-based; conditions: kidney and plasma; summary of the method: as §3

Sequence of Cytochrome P450 2C9 (P11712 whole entry): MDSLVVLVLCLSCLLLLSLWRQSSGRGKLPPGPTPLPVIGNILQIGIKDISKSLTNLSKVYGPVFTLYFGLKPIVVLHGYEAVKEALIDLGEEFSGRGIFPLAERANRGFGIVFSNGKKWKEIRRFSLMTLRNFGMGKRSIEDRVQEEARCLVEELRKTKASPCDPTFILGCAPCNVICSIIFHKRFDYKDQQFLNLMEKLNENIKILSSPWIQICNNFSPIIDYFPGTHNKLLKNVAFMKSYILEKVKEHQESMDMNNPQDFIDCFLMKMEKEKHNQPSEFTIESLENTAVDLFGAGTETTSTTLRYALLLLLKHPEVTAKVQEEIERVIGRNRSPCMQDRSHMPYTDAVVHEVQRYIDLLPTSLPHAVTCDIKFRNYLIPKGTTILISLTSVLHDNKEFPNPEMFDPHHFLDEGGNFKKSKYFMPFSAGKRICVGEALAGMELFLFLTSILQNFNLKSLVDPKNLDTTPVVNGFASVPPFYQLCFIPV

With `Cc1c(O)c(O)cc[n+]1[C@@H](CO)Cc1ccccc1.[Cl-]` the Activity [1] was “Non-Toxic”, the AUC [2] was 37700 ng·h/mL and the Activity (Mus musculus [3]) was “Non-Toxic”. The Activity (Rattus norvegicus [4]) was “Dose-dependent effect”, the Activity (Mus musculus [5]) was “Non-Toxic” and the Vz [6] was 7.6 L/kg. It also gave a Cmax [7] of 19900 ng/mL, a log K [8] of 9.12 and a log K [9] of 6.6. The Vz [10] was 3.72 L/kg, the IC50 (Cytochrome P450 2C9) was over 200 µM and the log K [11] was 6.92. For the same compound, the Cmax [12] was 70000 ng/mL, the Cmax [13] was 8670 ng/mL and the CL/F [14] was 21.2 mL/min/kg. The pM [15] was 7.59, the Activity (Rattus norvegicus [16]) was “Dose-dependent effect” and the Drug metabolism [17] was “Metabolite_Detected”. For the same compound, the Activity (Mus musculus [18]) was “Non-Toxic”, the Drug uptake [19] was “Not Active” and the Drug uptake [20] was “Not Active”. For the same compound, the “fold change (FC)” value (Rattus norvegicus [21]) was 3.1 - 3.8, the Kp at 10 min [22] was 3.3 to 8.8 and the Activity (Mus musculus [23]) was “Non-Toxic”. It also gave an IC50 (Cytochrome P450 2B6) of over 200 µM and a Kp at 10 min [24] of 3.3 to 8.8.

From ChEMBL document CHEMBL4376902, “CN128: A New Orally Active Hydroxypyridinone Iron Chelator” (J Med Chem, 2020)
